Source: ChEMBL document CHEMBL4364311, “Variations on a scaffold - Novel GABAA receptor modulators” (Eur J Med Chem, 2019)
Activity calls are given as the source filed them. No cut-off for these calls is given here.

Tests used:
[1] = target: T1, Gamma-aminobutyric acid receptor subunit alpha-1/beta-3 (Rattus norvegicus) (UniProt P62813+P63079); assay: (§1) Positive allosteric modulator activity at rat alpha1beta3 GABA-A receptor expressed in Xenopus laevis oocytes assessed as increase in GABA-induced chloride current at 30 uM co-applied with GABA at concentration of EC3-5 at -60 mV holding potential by two-microelectrode voltage clamp method relative to control; format: cell-based
In short: (§2)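 α1 and β3 RNA mixed 1:1 (final 56 ng/μl); collagenase-defolliculated stage 5–6 Xenopus oocytes injected with 2.8 ng mRNA, kept 2–3 days at 18 °C. Two-electrode clamp at −60 mV, room temperature, electrodes 1–3 MΩ with 2 M KCl, NDE perfusion 6 mL/min. GABA titrated to 3–5% of maximal current, co-applied with compound (0.1% DMSO final) until peak response.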

[2] = target: T1, Gamma-aminobutyric acid receptor subunit alpha-1/beta-3 (Rattus norvegicus); assay: as §1, with “current at 1 to 30 uM” for “current at 30 uM”; format: cell-based; in short: as §2
[3] = target: T1, Gamma-aminobutyric acid receptor subunit alpha-1/beta-3 (Rattus norvegicus); assay: as §1, with “10” for “30”; format: cell-based; in short: as §2
[4] = Solubility of the compound in DMSO; format: physicochemical
[5] = Solubility of the compound at 30 uM in NDE medium containing 0.1% DMSO; format: physicochemical
[6] = Solubility of the compound in MeOH; format: physicochemical

Compound	Efficacy [1] [%]	Activity [2]	Efficacy [3] [%]	solubility [4]	solubility [5]	solubility [6]	Activity [1]
COc1ccc2[nH]c(C(=O)O)c(/N=N/c3ccc(C)cc3)c2c1	400	Active	167	Soluble	Soluble	Soluble	–
COc1ccc2[nH]c(C(=O)O)c(/N=N/c3ccc(Br)cc3)c2c1	830	Active	–	Soluble	Soluble	Soluble	–
Cc1ccc(-n2nc3c4cc(Cl)ccc4[nH]cc-3c2=O)cc1	–	–	372	–	–	–	–
COc1ccc(/N=N/c2c(C(=O)O)[nH]c3ccc(Cl)cc23)cc1	2000	Active	919	Soluble	Soluble	Soluble	–
CCOC(=O)c1[nH]c2ccc(Cl)cc2c1/N=N/c1ccc(OC)cc1	–	–	–	–	–	–	inactive
COc1ccc(-n2nc3c4cc(Cl)ccc4[nH]cc-3c2=O)cc1	–	–	1060	–	–	–	–
COc1ccc2[nH]cc3c(=O)n(-c4ccc(C)cc4)nc-3c2c1	–	–	719	–	–	–	–
O=C(O)c1[nH]c2ccc(Cl)cc2c1/N=N/c1ccc(Br)cc1	3000	Active	–	Soluble	Soluble	Soluble	–
COc1ccc(-n2nc3c4cc(OC)ccc4[nH]cc-3c2=O)cc1	–	–	1120	–	–	–	–
Cc1ccc(/N=N/c2c(C(=O)O)[nH]c3ccc(Cl)cc23)cc1	1800	Active	707	Soluble	Soluble	Soluble	–
CCOC(=O)c1[nH]c2ccccc2c1/N=N/c1ccc(OC)cc1	–	–	–	–	–	–	inactive
COc1ccc(/N=N/c2c(C(=O)O)[nH]c3ccc(OC)cc23)cc1	300	–	196	Soluble	Soluble	Soluble	–
COc1ccc(/N=N/c2c(C(=O)O)[nH]c3ccccc23)cc1	200	–	–	Soluble	Soluble	Soluble	–
